Results gathered from unrelated publications.
Each line is one published result; the experiments were not run side by side.
Organism: Staphylococcus aureus
Read-out: microbial growth

With `COc1cc(Cc2cnc(N)nc2N)cc(OC)c1OC` the MIC was 16 µg/mL (broth dilution; FDA209).
The MIC of `Cc1[nH]c(C(=O)Nc2ccc(C(=O)NCC(=O)O)cc2N2CC[C@H](N)C2)c(Cl)c1Cl.Cl` is reported as > 32 µg/mL (broth dilution; ATCC29213).
`Cc1nn(-c2ccccc2)c2c1C(c1c[nH]c3ccccc13)N(C(=O)c1ccncc1)N2` (centres unmarked) gave an MIC of > 100 µg/mL (MTCC96; 24 h).
For `CC(C)(C)OC(=O)N[C@H]1CCN(c2cc(C(=O)NCC(=O)O)ccc2NC(=O)c2cc(Br)c(Br)[nH]2)C1`, the MIC was > 32 µg/mL (broth dilution; ATCC29213).
With `Nc1ccccc1OC(=O)C=Cc1ccc(O)c(O)c1` the MIC was 8 µg/mL (broth dilution; FDA209).
With `CC(O)CSc1nnc(COc2ccc(Cl)cc2Br)n1-c1ccccc1` (centres unmarked) the MIC was 12000 µg/mL.
The MIC of `C[C@@H]1O[C@@H](OC[C@H]2O[C@@H](Oc3cc(O)c4c(c3)O[C@H](c3ccc(O)cc3)CC4=O)[C@H](O)[C@@H](O)[C@@H]2O)[C@H](O)[C@H](O)[C@H]1O` is reported as > 250 µg/mL (broth dilution; 16 h).
With `Cl.N[C@H]1CCN(c2cc(C(=O)NCC(=O)O)ccc2NC(=O)c2cc(Br)c(Br)[nH]2)C1` the MIC was > 32 µg/mL (broth dilution; ATCC29213).
`O=C(O)[C@H]1O[C@@H](Oc2c(-c3ccc(O)c(O)c3)oc3cc(O)cc(O)c3c2=O)[C@H](O)[C@@H](O)[C@@H]1O` has an MIC of > 250 µg/mL (broth dilution; 16 h).
The MIC of `CC(O)CSc1nnc(-c2cc3ccccc3o2)n1-c1ccccc1` (centres unmarked) is reported as 2500 µg/mL.
The MIC of `O=C(C=Cc1ccc(O)c(O)c1)Oc1ccccc1` is reported as 16 µg/mL (broth dilution; FDA209).
`CC1(C)S[C@@H]2[C@H](NC(=O)[C@H](N)c3ccccc3)C(=O)N2[C@H]1C(=O)O` has an MIC of < 1.25 µM (24 h).
The MIC of `Cc1[nH]c(C(=O)Nc2ccc(C(=O)NCc3n[nH]c(=O)o3)cc2N2CCNCC2)c(Cl)c1Cl.Cl` is reported as > 32 µg/mL (broth dilution; ATCC29213).
For `Cc1nn(-c2ccccc2)c2c1C(c1ccc(O)cc1)N(C(=O)c1ccncc1)N2` (centres unmarked), the MIC was > 100 µg/mL (MTCC96; 24 h).
With `CN[C@H](CC(C)C)C(=O)N[C@H]1C(=O)N[C@@H](CC(N)=O)C(=O)N[C@H]2C(=O)N[C@H]3C(=O)N[C@H](C(=O)N[C@H](C(=O)O)c4cc(O)cc(O)c4-c4cc3ccc4O)[C@H](O)c3ccc(c(Cl)c3)Oc3cc2cc(c3O[C@@H]2O[C@H](CO)[C@@H](O)[C@H](O)[C@H]2O[C@H]2C[C@](C)(N)[C@H](O)[C@H](C)O2)Oc2ccc(cc2Cl)[C@H]1O` the MIC was 1 µM (BAA44 MRSA).
`CC1CCC(C(C)C)C(OC(=O)C=Cc2ccc(O)c(O)c2)C1` (centres unmarked) gave an MIC of 4 µg/mL (broth dilution; FDA209).
The MIC of `Cc1[nH]c(C(=O)Nc2ccc(C(=O)NCC(=O)O)cc2N2CC[C@H](NC(=O)OC(C)(C)C)C2)c(Cl)c1Cl` is reported as > 32 µg/mL (broth dilution; ATCC29213).
The MIC of `CC(O)CSc1nnc(-c2cc3c(ccc4ccccc43)o2)n1-c1ccccc1` (centres unmarked) is reported as 10000 µg/mL.
For `Cc1[nH]c(C(=O)Nc2ccc(C(=O)NCC(=O)O)cc2N2CCNCC2)c(Cl)c1Cl.Cl`, the MIC was > 32 µg/mL (broth dilution; ATCC29213).
For `CN[C@@H]1[C@@H](O[C@H]2O[C@H](CO)[C@@H](N)[C@H](O)[C@H]2O)OC2C[C@@H](N)[C@@H](O[C@H]3[C@H](O)[C@@H](O)[C@H](N)C[C@@H]3N)OC2[C@@H]1O` (some centres unmarked), the MIC was 1.25 to 2.5 µM (24 h).
With `CC(C)=CCCC(C)=CC1c2c(C)nn(-c3ccccc3)c2NN1C(=O)c1ccncc1` (centres unmarked) the MIC was > 100 µg/mL (MTCC96; 24 h).
With `CO[C@@H]1[C@@H](OC(N)=O)[C@@H](O)[C@H](Oc2ccc3c(O)c(NC(=O)c4ccc(O)c(CC=C(C)C)c4)c(=O)oc3c2C)OC1(C)C` the MIC was 0.25 µg/mL (broth dilution; ATCC29213).
The MIC of `Cc1nn(-c2ccccc2)c2c1C(c1cncs1)N(C(=O)c1ccncc1)N2` (centres unmarked) is reported as 32 µg/mL (MTCC96; 24 h).
With `C=C/C=C(\C)CC[C@H]1C[C@H](O)CC(=O)O1` the MIC was 256 µg/mL (broth dilution; ATCC6538P).
`Cc1nn(-c2ccccc2)c2c1C(c1ccco1)N(C(=O)c1ccncc1)N2` (centres unmarked) gave an MIC of 64 µg/mL (MTCC96; 24 h).
With `CC1(C)S[C@@H]2[C@H](NC(=O)[C@H](N)c3ccccc3)C(=O)N2[C@H]1C(=O)O` the MIC was 4 µg/mL (broth dilution; FDA209).
